Measurements reported in ChEMBL document CHEMBL4152279, “Synthesis, cytotoxic evaluation and target identification of thieno[2,3-d]pyrimidine derivatives with a dithiocarbamate side chain at C2 position” (Eur J Med Chem, 2018).
Activity calls are given as the source filed them. The calls are words filed in the database; no cut-off is given here.

Tests used:
[1] = target: Probable ATP-dependent RNA helicase DDX17 (Homo sapiens) (UniProt Q92841); experiment: Binding affinity to DDX17 in human A549 cells at 0.15 mM after 4 hrs by HPLC-MS based pull down assay relative to control; assay type: cell-based
How it was run: (§1)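 A549 lysate in NETN buffer (pH 8.0, 0.5% NP-40) incubated with biotinylated probe (0.15 mM final) 4 h at 4 °C, with biotin or control probe as comparators. Streptavidin Dynabeads 1 h at 4 °C, six NETN washes, proteins eluted by boiling in SDS buffer. After trypsin digestion, identification by LC-MS/MS on Q Exactive HF.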

[2] = target: Serine/arginine-rich splicing factor 1 (Homo sapiens) (UniProt Q07955); experiment: Binding affinity to serine/arginine-rich-splicing factor 1 in human A549 cells at 0.15 mM after 4 hrs by HPLC-MS based pull down assay relative to control; assay type: cell-based; how it was run: as §1
A549 = experiment: Binding affinity to tubulin alpha-3E in human A549 cells at 0.15 mM after 4 hrs by HPLC-MS based pull down assay relative to control; assay type: cell-based; how it was run: as §1
Sus scrofa [3] = organism: Sus scrofa; experiment: Inhibition of taxol binding to porcine tubulin preincubated with tubulin followed by taxol treatment measured after 2 hrs by immunoblot analysis
Sus scrofa [4] = organism: Sus scrofa; experiment: Binding affinity to porcine tubulin after overnight incubation by streptavidin pull down assay
How it was run: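 Purified porcine neuronal tubulin incubated with biotin, biotinylated probe or control probe in NETN buffer at 4 °C. Streptavidin Dynabeads 1 h at 4 °C, six washes, then SDS-PAGE and α-tubulin immunoblot.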

Sus scrofa [5] = organism: Sus scrofa; experiment: Inhibition of colchicine binding to porcine tubulin preincubated with tubulin followed by colchicine treatment measured after 2 hrs by immunoblot analysis
[6] = target: Ubiquitin carboxyl-terminal hydrolase 10 (Homo sapiens) (UniProt Q14694); experiment: Binding affinity to ubiquitin carboxyl-terminal hydrolase 10 isoform-2 in human A549 cells at 0.15 mM after 4 hrs by HPLC-MS based pull down assay relative to control; assay type: cell-based; how it was run: as §1
Sus scrofa [7] = organism: Sus scrofa; experiment: Inhibition of vinblastine binding to porcine tubulin preincubated with tubulin followed by vinblastine treatment measured after 2 hrs by immunoblot analysis
[8] = target: T1, RNA-binding protein EWS (Homo sapiens) (UniProt Q01844); experiment: Binding affinity to RNA-binding protein EWS in human A549 cells at 0.15 mM after 4 hrs by HPLC-MS based pull down assay relative to control; assay type: cell-based; how it was run: as §1
T1 sequence (whole entry): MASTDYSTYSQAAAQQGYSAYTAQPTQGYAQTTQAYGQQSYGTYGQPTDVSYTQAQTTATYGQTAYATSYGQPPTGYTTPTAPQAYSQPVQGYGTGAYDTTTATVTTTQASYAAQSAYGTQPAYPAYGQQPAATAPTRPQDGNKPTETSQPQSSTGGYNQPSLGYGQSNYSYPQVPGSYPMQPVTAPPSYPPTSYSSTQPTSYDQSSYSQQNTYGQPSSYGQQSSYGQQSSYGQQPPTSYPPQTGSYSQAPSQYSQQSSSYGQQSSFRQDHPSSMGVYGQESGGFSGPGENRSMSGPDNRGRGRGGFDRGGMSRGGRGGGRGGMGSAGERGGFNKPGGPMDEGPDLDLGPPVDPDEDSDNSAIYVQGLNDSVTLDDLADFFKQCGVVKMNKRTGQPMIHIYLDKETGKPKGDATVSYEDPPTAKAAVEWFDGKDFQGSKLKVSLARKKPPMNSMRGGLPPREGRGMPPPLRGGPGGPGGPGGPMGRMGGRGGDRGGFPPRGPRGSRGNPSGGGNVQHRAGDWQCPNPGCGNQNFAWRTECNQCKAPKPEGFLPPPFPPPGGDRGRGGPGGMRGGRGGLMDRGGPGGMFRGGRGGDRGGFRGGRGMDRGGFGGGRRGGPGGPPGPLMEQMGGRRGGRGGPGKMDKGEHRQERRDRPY

Sus scrofa [9] = organism: Sus scrofa; experiment: Inhibition of vinblastine binding to porcine tubulin treated 2 hrs post colchicine treatment by pull down assay
How it was run: (§2)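 Porcine neuronal tubulin was preincubated with excess taxol, colchicine, vinblastine or nocodazole for 2 h at 4 °C. Biotinylated probe was then added in NETN buffer, followed by streptavidin Dynabead pull-down for 1 h at 4 °C and six washes. Bound α-tubulin was detected by SDS–PAGE and immunoblot. Three independent experiments.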

[10] = target: Tubulin beta-3 chain (Homo sapiens) (UniProt Q13509); experiment: Binding affinity to tubulin beta-3 in human A549 cells at 0.15 mM after 4 hrs by HPLC-MS based pull down assay relative to control; assay type: cell-based; how it was run: as §1
[11] = target: Tubulin beta-4B chain (Homo sapiens) (UniProt P68371); experiment: Binding affinity to tubulin beta-4B in human A549 cells at 0.15 mM after 4 hrs by HPLC-MS based pull down assay relative to control; assay type: cell-based; how it was run: as §1
Sus scrofa [12] = organism: Sus scrofa; experiment: Inhibition of colchicine binding to porcine tubulin treated 2 hrs post colchicine treatment by pull down assay; how it was run: as §2
[13] = target: Tubulin alpha-1C chain (Homo sapiens) (UniProt Q9BQE3); experiment: Binding affinity to tubulin alpha-1C in human A549 cells at 0.15 mM after 4 hrs by HPLC-MS based pull down assay relative to control; assay type: cell-based; how it was run: as §1
Sus scrofa [14] = organism: Sus scrofa; experiment: Inhibition of nocodazole binding to porcine tubulin treated 2 hrs post colchicine treatment by pull down assay; how it was run: as §2
[15] = target: T1, RNA-binding protein EWS (Homo sapiens); experiment: Binding affinity to RNA-binding protein EWS isoform 6 in human A549 cells at 0.15 mM after 4 hrs by HPLC-MS based pull down assay relative to control; assay type: cell-based; how it was run: as §1
Sus scrofa [16] = organism: Sus scrofa; experiment: Inhibition of nocodazole binding to porcine tubulin preincubated with tubulin followed by nocodazole treatment measured after 2 hrs by immunoblot analysis

Sequence of Tubulin alpha-1C chain (Homo sapiens) (Q9BQE3 whole entry, looked up): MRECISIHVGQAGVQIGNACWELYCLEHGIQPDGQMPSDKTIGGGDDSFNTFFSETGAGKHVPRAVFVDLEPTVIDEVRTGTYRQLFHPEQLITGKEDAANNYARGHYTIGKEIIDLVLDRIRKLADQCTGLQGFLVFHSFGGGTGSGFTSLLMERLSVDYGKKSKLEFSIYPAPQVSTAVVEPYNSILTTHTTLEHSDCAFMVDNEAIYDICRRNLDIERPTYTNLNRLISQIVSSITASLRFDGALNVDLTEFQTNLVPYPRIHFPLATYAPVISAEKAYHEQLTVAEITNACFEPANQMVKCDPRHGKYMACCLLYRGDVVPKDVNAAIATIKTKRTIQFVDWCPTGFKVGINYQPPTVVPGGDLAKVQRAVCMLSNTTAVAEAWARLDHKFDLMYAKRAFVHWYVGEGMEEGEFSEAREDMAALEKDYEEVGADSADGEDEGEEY
Sequence of Probable ATP-dependent RNA helicase DDX17 (Homo sapiens) (Q92841 whole entry): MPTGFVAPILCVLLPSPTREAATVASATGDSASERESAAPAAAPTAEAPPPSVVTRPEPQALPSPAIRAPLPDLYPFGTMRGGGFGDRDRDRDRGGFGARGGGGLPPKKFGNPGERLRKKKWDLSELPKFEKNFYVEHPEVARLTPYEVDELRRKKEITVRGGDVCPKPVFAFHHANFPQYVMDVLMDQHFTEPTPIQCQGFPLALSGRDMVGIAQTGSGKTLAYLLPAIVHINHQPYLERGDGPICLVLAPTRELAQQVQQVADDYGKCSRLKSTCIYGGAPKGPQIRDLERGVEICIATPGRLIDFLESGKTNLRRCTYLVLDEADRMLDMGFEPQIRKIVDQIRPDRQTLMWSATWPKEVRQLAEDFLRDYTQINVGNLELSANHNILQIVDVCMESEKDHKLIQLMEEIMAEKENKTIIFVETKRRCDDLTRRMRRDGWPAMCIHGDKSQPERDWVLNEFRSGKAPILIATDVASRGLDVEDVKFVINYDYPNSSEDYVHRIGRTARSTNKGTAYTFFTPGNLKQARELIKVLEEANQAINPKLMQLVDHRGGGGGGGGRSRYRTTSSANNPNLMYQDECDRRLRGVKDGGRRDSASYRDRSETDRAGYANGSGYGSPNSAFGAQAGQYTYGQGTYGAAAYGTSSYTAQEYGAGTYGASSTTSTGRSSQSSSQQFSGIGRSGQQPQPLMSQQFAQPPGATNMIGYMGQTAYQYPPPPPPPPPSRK
Sequence of Serine/arginine-rich splicing factor 1 (Homo sapiens) (Q07955 whole entry): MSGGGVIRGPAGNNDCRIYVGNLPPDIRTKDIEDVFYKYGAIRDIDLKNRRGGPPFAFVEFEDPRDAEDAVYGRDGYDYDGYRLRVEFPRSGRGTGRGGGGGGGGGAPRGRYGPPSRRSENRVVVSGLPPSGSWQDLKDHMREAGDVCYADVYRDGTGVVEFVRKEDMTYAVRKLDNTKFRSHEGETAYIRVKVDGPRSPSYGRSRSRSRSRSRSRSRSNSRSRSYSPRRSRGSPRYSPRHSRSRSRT
Sequence of Ubiquitin carboxyl-terminal hydrolase 10 (Homo sapiens) (Q14694 whole entry, canonical isoform): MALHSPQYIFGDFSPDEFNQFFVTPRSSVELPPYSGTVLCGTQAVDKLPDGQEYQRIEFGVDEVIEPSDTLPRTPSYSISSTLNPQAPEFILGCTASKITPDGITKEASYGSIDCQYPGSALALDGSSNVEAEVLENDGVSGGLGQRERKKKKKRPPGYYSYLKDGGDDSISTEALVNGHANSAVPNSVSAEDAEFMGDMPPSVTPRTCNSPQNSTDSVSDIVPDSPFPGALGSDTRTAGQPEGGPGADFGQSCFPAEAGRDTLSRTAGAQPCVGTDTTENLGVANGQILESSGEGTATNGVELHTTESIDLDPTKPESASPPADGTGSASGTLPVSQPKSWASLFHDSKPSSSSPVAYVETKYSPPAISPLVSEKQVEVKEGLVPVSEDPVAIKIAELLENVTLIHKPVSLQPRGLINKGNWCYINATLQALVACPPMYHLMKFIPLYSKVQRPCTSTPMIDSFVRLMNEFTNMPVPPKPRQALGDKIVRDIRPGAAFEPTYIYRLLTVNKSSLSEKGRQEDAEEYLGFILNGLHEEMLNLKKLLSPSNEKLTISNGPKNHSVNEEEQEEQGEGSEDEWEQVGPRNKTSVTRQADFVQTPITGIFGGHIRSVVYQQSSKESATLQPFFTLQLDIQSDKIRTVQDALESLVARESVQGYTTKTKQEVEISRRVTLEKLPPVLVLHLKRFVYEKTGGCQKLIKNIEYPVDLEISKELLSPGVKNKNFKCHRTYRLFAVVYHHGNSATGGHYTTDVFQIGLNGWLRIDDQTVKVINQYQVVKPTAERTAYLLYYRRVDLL
Sequence of Tubulin beta-3 chain (Homo sapiens) (Q13509 whole entry): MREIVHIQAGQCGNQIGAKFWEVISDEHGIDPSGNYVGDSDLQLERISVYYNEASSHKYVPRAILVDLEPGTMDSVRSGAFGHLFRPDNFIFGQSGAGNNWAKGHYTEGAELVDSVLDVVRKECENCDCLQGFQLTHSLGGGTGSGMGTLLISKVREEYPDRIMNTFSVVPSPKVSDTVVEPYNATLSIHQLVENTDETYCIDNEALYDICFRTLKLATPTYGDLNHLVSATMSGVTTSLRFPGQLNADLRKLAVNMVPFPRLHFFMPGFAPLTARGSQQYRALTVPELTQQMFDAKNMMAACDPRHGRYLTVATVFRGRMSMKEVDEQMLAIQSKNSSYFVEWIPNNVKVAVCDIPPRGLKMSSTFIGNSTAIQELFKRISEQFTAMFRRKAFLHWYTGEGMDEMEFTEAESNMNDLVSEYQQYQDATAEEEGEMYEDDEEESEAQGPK
Sequence of Tubulin beta-4B chain (Homo sapiens) (P68371 whole entry): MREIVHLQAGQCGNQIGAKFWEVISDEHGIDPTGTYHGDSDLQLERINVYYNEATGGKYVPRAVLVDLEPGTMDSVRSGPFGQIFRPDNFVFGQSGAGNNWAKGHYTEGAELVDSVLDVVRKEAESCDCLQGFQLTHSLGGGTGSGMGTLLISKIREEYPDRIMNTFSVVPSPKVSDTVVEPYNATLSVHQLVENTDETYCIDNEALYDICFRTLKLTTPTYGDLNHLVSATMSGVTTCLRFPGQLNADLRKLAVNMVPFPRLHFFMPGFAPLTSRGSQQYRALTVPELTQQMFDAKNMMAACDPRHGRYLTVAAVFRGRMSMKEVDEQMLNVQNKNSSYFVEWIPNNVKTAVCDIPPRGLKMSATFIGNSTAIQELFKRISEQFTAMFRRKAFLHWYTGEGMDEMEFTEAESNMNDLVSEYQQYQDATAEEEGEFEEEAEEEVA

- Activity [1]: 52.8%
- Activity [2]: 52.2%
- inhibition (Sus scrofa [3]): inactive
- Activity (Sus scrofa [4]): Active
- inhibition (Sus scrofa [5]): Active
- Activity [6]: 42.8%
- inhibition (Sus scrofa [7]): Active
- Activity [8]: 55.8%
- inhibition (Sus scrofa [9]): Active
- Activity [10]: 16.7%
- Activity [11]: 34.2%
- inhibition (Sus scrofa [12]): Active
- Activity [13]: 16.6%
- inhibition (Sus scrofa [14]): Active
- Activity [15]: 40.5%
- inhibition (Sus scrofa [16]): Active
Structure (SMILES): Cc1cc2c(=O)[nH]c(CSC(=S)N(CCCNC(=O)CCCC[C@@H]3SC[C@@H]4NC(=O)N[C@@H]43)Cc3ccc(C#N)cc3)nc2s1
- Activity (A549): 15.3%
